Data from ChEMBL document CHEMBL1140345, “Conformational constraint in oxazolidinone antibacterials. Synthesis and structure-activity studies of (azabicyclo[3.1.0]hexylphenyl)oxazolidinones” (2005).
In brackets after ≈: the same amount, converted by molar mass.

Legend:
Staphylococcus aureus [1] = experiment: Minimum inhibitory concentration against methicillin-susceptible Staphylococcus aureus UC9213; format: functional
Outline: (§1)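 MIC determined by standard broth microdilution following the NCCLS M7-A4 approved standard for dilution susceptibility testing of aerobically growing bacteria.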

Staphylococcus aureus [2] = experiment: Minimum inhibitory concentration against methicillin, ciprofloxacin, rifampin, imipenem-resistant Staphylococcus aureus UC12673; format: functional; outline: as §1
Enterococcus faecalis [3] = experiment: Minimum inhibitory concentration against Enterococcus faecalis UC9217; format: functional
Outline: (§2)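 Broth microdilution MIC following the NCCLS M7-A4 approved standard for dilution susceptibility testing of aerobically growing bacteria. The method is taken as accurate to within one dilution.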

Streptococcus pneumoniae [4] = experiment: Minimum inhibitory concentration against penicillin-susceptible Streptococcus pneumoniae UC9912; format: functional; settings: Streptococcus pneumoniae; read-out: MIC; outline: as §2
[5] = test system: Staphylococcus epidermidis; experiment: Minimum inhibitory concentration against methicillin-resistant Staphylococcus epidermidis UC12084
Haemophilus influenzae [6] = experiment: Minimum inhibitory concentration against ampicillin-reisitant Haemophilus influenzae UC30063; format: functional; outline: as §2
Escherichia coli [7] = experiment: Minimum inhibitory concentration against Escherichia coli UC6674; format: functional; outline: as §2
Moraxella catarrhalis = experiment: Minimum inhibitory concentration Moraxella catarrhalis; format: functional; outline: as §2
Haemophilus influenzae [8] = experiment: Minimum inhibitory concentration against ampicillin-reisitant Haemophilus influenzae UC30063; Range is 8-16 ug/mL; format: functional; outline: as §1
Escherichia coli [9] = experiment: Minimum inhibitory concentration against Escherichia coli UC6674; Range is 16-32 ug/mL; format: functional; outline: as §2
Staphylococcus aureus [10] = experiment: Minimum inhibitory concentration against methicillin, ciprofloxacin, rifampin, imipenem-resistant Staphylococcus aureus UC12673; Range is 2-4 ug/mL; format: functional; outline: as §1
[11] = test system: Staphylococcus epidermidis; experiment: Minimum inhibitory concentration against methicillin-resistant Staphylococcus epidermidis UC12084; Range is 0.5-1 ug/mL
Staphylococcus aureus [12] = experiment: Minimum inhibitory concentration against methicillin-susceptible Staphylococcus aureus UC9213; Range is 2-4 ug/mL; format: functional; outline: as §1
Enterococcus faecalis [13] = experiment: Minimum inhibitory concentration against Enterococcus faecalis UC9217; Range is 1-2 ug/mL; format: functional; outline: as §2
Staphylococcus aureus [14] = experiment: Minimum inhibitory concentration against methicillin, ciprofloxacin, rifampin, imipenem-resistant Staphylococcus aureus UC12673; Range is 1-2 ug/mL; format: functional; outline: as §1
Enterococcus faecalis [15] = experiment: Minimum inhibitory concentration against Enterococcus faecalis UC9217; Range is from 2-4 ug/mL; format: functional; outline: as §2
[16] = test system: Staphylococcus epidermidis; experiment: Minimum inhibitory concentration against methicillin-resistant Staphylococcus epidermidis UC12084; Range is from 1-2 ug/mL
Haemophilus influenzae [17] = experiment: Minimum inhibitory concentration against ampicillin-reisitant Haemophilus influenzae UC30063; Range is from 8-16 ug/mL; format: functional; outline: as §2
Streptococcus pneumoniae [18] = experiment: Minimum inhibitory concentration against penicillin-susceptible Streptococcus pneumoniae UC9912; Range is from 0.5-1 ug/mL; format: functional; outline: as §2
[19] = Haemophilus influenzae, read-out: MIC

SMILES | MIC (Staphylococcus aureus [1]) [µg/mL] | MIC (Staphylococcus aureus [2]) [µg/mL] | MIC (Enterococcus faecalis [3]) [µg/mL] | MIC (Streptococcus pneumoniae [4]) [µg/mL] | MIC [5] [µg/mL] | MIC (Haemophilus influenzae [6]; [19]) [µg/mL] | MIC (Escherichia coli [7]) [µg/mL] | also measured
CC(=O)NC[C@H]1CN(c2cc(F)c(N3C[C@H]4C[C@H]4C3)c(F)c2)C(=O)O1 | 2 (≈ 5.69 µM) | 2 (≈ 5.69 µM) | 2 (≈ 5.69 µM) | 0.5 (≈ 1.42 µM) | 1 (≈ 2.85 µM) | 64 (≈ 182 µM) | > 64 | 
CC(=O)NC[C@H]1CN(c2cc(F)c(N3C[C@@H]4[C@H](C3)[C@H]4NC(=O)CO)c(F)c2)C(=O)O1 | 16 (≈ 37.7 µM) | 16 (≈ 37.7 µM) | 8 (≈ 18.8 µM) | 2 (≈ 4.71 µM) | 4 (≈ 9.42 µM) | 64 (≈ 151 µM) | > 64 | 
CC(=O)NC[C@H]1CN(c2cc(F)c(N3C[C@@H]4[C@H](C3)[C@H]4C(=O)NCc3ccco3)c(F)c2)C(=O)O1 | 2 (≈ 4.22 µM) | 2 (≈ 4.22 µM) | 1 (≈ 2.11 µM) | 0.5 (≈ 1.05 µM) | 1 (≈ 2.11 µM) | > 64 |  | 
CC(=O)NC[C@H]1CN(c2cc(F)c(N3C[C@@H]4[C@H](C3)[C@H]4C(=O)NO)c(F)c2)C(=O)O1 | 4 (≈ 9.75 µM) | 4 (≈ 9.75 µM) | 2 (≈ 4.87 µM) | 1 (≈ 2.44 µM) | 2 (≈ 4.87 µM) | 32 (≈ 78 µM) | > 64 | 
CC(=O)NC[C@H]1CN(c2cc(F)c(N3C[C@@H]4[C@H](C3)[C@H]4C(N)=O)c(F)c2)C(=O)O1 | 4 (≈ 10.1 µM) | 4 (≈ 10.1 µM) | 2 (≈ 5.07 µM) | 1 (≈ 2.54 µM) | 2 (≈ 5.07 µM) | 32 (≈ 81.1 µM) | > 64 | 
CC(=O)NC[C@H]1CN(c2ccc(N3CCOCC3)c(F)c2)C(=O)O1 [LINEZOLID] |  |  |  |  | 1 (≈ 2.96 µM) |  | > 64 | MIC (Moraxella catarrhalis): 4 µg/mL (≈ 11.9 µM); MIC (Haemophilus influenzae [8]): 16 µg/mL (≈ 47.4 µM)
CC(=O)NC[C@H]1CN(c2ccc(N3C[C@H]4C[C@H]4C3)c(F)c2)C(=O)O1 | 2 (≈ 6 µM) | 2 (≈ 6 µM) | 2 (≈ 6 µM) | 1 (≈ 3 µM) | 1 (≈ 3 µM) | 32 (≈ 96 µM) | > 64 | 
CC(=O)NC[C@H]1CN(c2cc(F)c(N3C[C@@H]4[C@@H](N)[C@@H]4C3)c(F)c2)C(=O)O1 (stereo in doubt; 18b) |  |  |  | 0.5 (≈ 1.36 µM) |  |  |  | MIC (Escherichia coli [9]): 32 µg/mL (≈ 87.3 µM); MIC (Staphylococcus aureus [10]): 4 µg/mL (≈ 10.9 µM); MIC [11]: 1 µg/mL (≈ 2.73 µM); MIC (Staphylococcus aureus [12]): 4 µg/mL (≈ 10.9 µM); MIC (Haemophilus influenzae [6]): 8 µg/mL (≈ 21.8 µM); MIC (Enterococcus faecalis [13]): 2 µg/mL (≈ 5.46 µM)
CC(=O)NC[C@H]1CN(c2cc(F)c(N3C[C@@H]4[C@@H](O)[C@@H]4C3)c(F)c2)C(=O)O1 |  |  |  | 1 (≈ 2.72 µM) | 1 (≈ 2.72 µM) | 16 (≈ 43.6 µM) | > 64 | MIC (Staphylococcus aureus [14]): 2 µg/mL (≈ 5.44 µM); MIC (Staphylococcus aureus [12]): 4 µg/mL (≈ 10.9 µM); MIC (Enterococcus faecalis [13]): 2 µg/mL (≈ 5.44 µM)
O=C(NC[C@H]1CN(c2cc(F)c(N3C[C@@H]4[C@H](C3)[C@H]4C(=O)O)c(F)c2)C(=O)O1)C(Cl)Cl | 1 (≈ 2.15 µM) | 0.5 (≈ 1.08 µM) | 0.5 (≈ 1.08 µM) | 0.5 (≈ 1.08 µM) | 0.5 (≈ 1.08 µM) | 4 (≈ 8.62 µM) |  | 
CC(=O)NC[C@H]1CN(c2cc(F)c(N3C[C@@H]4[C@H](C3)[C@H]4NC(=O)Nc3ccccc3)c(F)c2)C(=O)O1 | 8 (≈ 16.5 µM) | 4 (≈ 8.24 µM) | 2 (≈ 4.12 µM) | 1 (≈ 2.06 µM) | 2 (≈ 4.12 µM) | > 64 | > 64 | 
CC(=O)NC[C@H]1CN(c2cc(F)c(N3C[C@@H]4[C@H](C3)[C@H]4NC(C)=O)c(F)c2)C(=O)O1 | 4 (≈ 9.79 µM) | 4 (≈ 9.79 µM) |  | 1 (≈ 2.45 µM) |  | 64 (≈ 157 µM) | > 64 | MIC (Enterococcus faecalis [15]): 4 µg/mL (≈ 9.79 µM); MIC [16]: 2 µg/mL (≈ 4.9 µM)
CCC(=O)NC[C@H]1CN(c2cc(F)c(N3C[C@@H]4[C@@H](N)[C@@H]4C3)c(F)c2)C(=O)O1 | 4 (≈ 10.5 µM) | 4 (≈ 10.5 µM) |  |  |  |  |  | MIC (Haemophilus influenzae [17]): 16 µg/mL (≈ 42.1 µM); MIC (Enterococcus faecalis [15]): 4 µg/mL (≈ 10.5 µM); MIC (Streptococcus pneumoniae [18]): 1 µg/mL (≈ 2.63 µM); MIC [16]: 2 µg/mL (≈ 5.26 µM)
N[C@@H]1[C@H]2CN(c3c(F)cc(N4C[C@H](CNC(=O)C(F)F)OC4=O)cc3F)C[C@@H]12 | 4 (≈ 9.94 µM) | 2 (≈ 4.97 µM) | 2 (≈ 4.97 µM) | 1 (≈ 2.49 µM) | 2 (≈ 4.97 µM) | 8 (≈ 19.9 µM) |  | 
COc1ccc(NC(=O)[C@H]2[C@@H]3CN(c4c(F)cc(N5C[C@H](CNC(C)=O)OC5=O)cc4F)C[C@@H]32)cn1 | 2 (≈ 3.99 µM) | 2 (≈ 3.99 µM) | 1 (≈ 1.99 µM) | 0.5 (≈ 0.997 µM) | 1 (≈ 1.99 µM) | > 64 |  | 
